≈ marks a conversion by molar mass, not a printed value.
How the values were obtained:
Pseudomonas aeruginosa [1] = experiment: Antimicrobial activity against Pseudomonas aeruginosa ATCC 15499 assessed as diameter of inhibition zone at 20 uM after 24 hrs by Kirby -Baur disc diffusion method; assay type: functional; details: ATCC 15499, 24 h, read-out: DIZ
How it was run: (§1)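 Kirby-Bauer disc diffusion was used. Acetone stocks (160 µM) were serially doubled down to 80, 40 and 20 µM. 4 µL of each went onto 5 mm sterile paper discs, which were dried 30 min at 50 °C. Inoculum was 1.5 × 10⁸ CFU/mL diluted to 3 × 10² CFU/mL, and 50 µL was spread on Mueller-Hinton agar. After 24 h at 37 °C the inhibition-zone diameter was measured. Ciprofloxacin served as positive control.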

Trichoderma viride [2] = experiment: Antifungal activity against Trichoderma viride MTCC 1107 assessed as zone of inhibition at 80 uM after 48 hrs by disc diffusion method; assay type: functional; details: MTCC 1107, 48 h, read-out: IZ
How it was run: (§2)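 Spores from 4-day potato dextrose agar cultures, suspended in sterile water at 1.5 × 10⁵ CFU/mL. 0.2 mL was spread on potato dextrose agar. 5 mm filter-paper discs soaked with test compound were laid on the lawn. Incubation was 48 h at 28 °C, then the inhibition zone was measured in mm. Fluconazole was the positive control and acetone the negative control.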

Pseudomonas aeruginosa [3] = experiment: Antimicrobial activity against Pseudomonas aeruginosa ATCC 15499 assessed as diameter of inhibition zone at 80 uM after 24 hrs by Kirby -Baur disc diffusion method; assay type: functional; details: ATCC 15499, 24 h, read-out: DIZ; how it was run: as §1
Bacillus cereus [4] = experiment: Antimicrobial activity against Bacillus cereus MTCC 7350 assessed as diameter of inhibition zone at 40 uM after 24 hrs by Kirby -Baur disc diffusion method; assay type: functional; details: MTCC 7350, 24 h, read-out: DIZ; how it was run: as §1
Curvularia lunata [5] = experiment: Antifungal activity against Curvularia lunata MTCC 581 assessed as zone of inhibition at 20 uM after 48 hrs by disc diffusion method; assay type: functional; details: MTCC 581, 48 h, read-out: IZ; how it was run: as §2
Aspergillus niger [6] = experiment: Antifungal activity against Aspergillus niger MTCC 1108 assessed as zone of inhibition at 20 uM after 48 hrs by disc diffusion method; assay type: functional; details: MTCC 1108, 48 h, read-out: IZ; how it was run: as §2
Curvularia lunata [7] = experiment: Antifungal activity against Curvularia lunata MTCC 581 after 48 hrs; assay type: functional; details: MTCC 581, 48 h
Escherichia coli [8] = experiment: Antimicrobial activity against Escherichia coli ATCC 35218 assessed as diameter of inhibition zone at 80 uM after 24 hrs by Kirby -Baur disc diffusion method; assay type: functional; details: ATCC 35218, 24 h, read-out: DIZ; how it was run: as §1
Staphylococcus aureus [9] = experiment: Antimicrobial activity against Staphylococcus aureus ATCC 11632 assessed as diameter of inhibition zone at 80 uM after 24 hrs by Kirby -Baur disc diffusion method; assay type: functional; details: ATCC 11632, 24 h, read-out: DIZ; how it was run: as §1
QG-56 = experiment: Cytotoxicity against human QG56 cells after 24 hrs by MTT assay; assay type: functional, cell-based
How it was run: (§3)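 The MTT assay seeded 5 × 10⁴ cells per well and grew them 24 h in RPMI 1640 with compound at 2.5–200 µM. Medium without cells was the blank and adriamycin the positive control. MTT was added for 4 h at 37 °C, formazan was solubilised, and absorbance was read at 570 nm. IC50 is the concentration that cuts viability 50% against untreated cells.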

Salmonella typhi [10] = experiment: Antimicrobial activity against Salmonella typhi ATCC 23564 assessed as diameter of inhibition zone at 40 uM after 24 hrs by Kirby -Baur disc diffusion method; assay type: functional, Salmonella enterica subsp. enterica serovar Typhi; details: Salmonella enterica, ATCC 23564, 24 h; read-out: DIZ
Pseudomonas aeruginosa [11] = experiment: Antimicrobial activity against Pseudomonas aeruginosa ATCC 15499 assessed as diameter of inhibition zone at 40 uM after 24 hrs by Kirby -Baur disc diffusion method; assay type: functional; details: ATCC 15499, 24 h, read-out: DIZ; how it was run: as §1
Salmonella typhi [12] = experiment: Antimicrobial activity against Salmonella typhi ATCC 23564 assessed as diameter of inhibition zone at 20 uM after 24 hrs by Kirby -Baur disc diffusion method; assay type: functional, Salmonella enterica subsp. enterica serovar Typhi; details: Salmonella enterica, ATCC 23564, 24 h; read-out: DIZ
Salmonella typhi [13] = experiment: Antimicrobial activity against Salmonella typhi ATCC 23564 assessed as diameter of inhibition zone at 80 uM after 24 hrs by Kirby -Baur disc diffusion method; assay type: functional, Salmonella enterica subsp. enterica serovar Typhi; details: Salmonella enterica, ATCC 23564, 24 h; read-out: DIZ
Curvularia lunata [14] = experiment: Antifungal activity against Curvularia lunata MTCC 581 assessed as zone of inhibition at 40 uM after 48 hrs by disc diffusion method; assay type: functional; details: MTCC 581, 48 h, read-out: IZ; how it was run: as §2
HepG2 = experiment: Cytotoxicity against human HepG2 cells after 24 hrs by MTT assay; assay type: functional, cell-based; how it was run: as §3
Aspergillus flavus [15] = experiment: Antifungal activity against Aspergillus flavus MTCC 1021 assessed as zone of inhibition at 80 uM after 48 hrs by disc diffusion method; assay type: functional; details: MTCC 1021, 48 h, read-out: IZ; how it was run: as §2
Aspergillus niger [16] = experiment: Antifungal activity against Aspergillus niger MTCC 1108 assessed as zone of inhibition at 40 uM after 48 hrs by disc diffusion method; assay type: functional; details: MTCC 1108, 48 h, read-out: IZ; how it was run: as §2
Salmonella typhi [17] = experiment: Antimicrobial activity against Salmonella typhi ATCC 23564 after 24 hrs by broth micro serial dilution method; assay type: functional, Salmonella enterica subsp. enterica serovar Typhi; details: Salmonella enterica, ATCC 23564, 24 h
Aspergillus niger [18] = experiment: Antifungal activity against Aspergillus niger MTCC 1108 assessed as zone of inhibition at 80 uM after 48 hrs by disc diffusion method; assay type: functional; details: MTCC 1108, 48 h, read-out: IZ; how it was run: as §2
Bacillus cereus [19] = experiment: Antimicrobial activity against Bacillus cereus MTCC 7350 after 24 hrs by broth micro serial dilution method; assay type: functional; details: MTCC 7350, 24 h
How it was run: (§4)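 This was broth microdilution in autoclaved Mueller-Hinton broth. 150 µL of compound per well was serially diluted […], and 50 µL of test organism was added. Plates were incubated 24 h at 37 °C and optical density was read.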

Staphylococcus aureus [20] = experiment: Antimicrobial activity against Staphylococcus aureus ATCC 11632 assessed as diameter of inhibition zone at 40 uM after 24 hrs by Kirby -Baur disc diffusion method; assay type: functional; details: ATCC 11632, 24 h, read-out: DIZ; how it was run: as §1
Escherichia coli [21] = experiment: Antimicrobial activity against Escherichia coli ATCC 35218 assessed as diameter of inhibition zone at 20 uM after 24 hrs by Kirby -Baur disc diffusion method; assay type: functional; details: ATCC 35218, 24 h, read-out: DIZ; how it was run: as §1
Aspergillus niger [22] = experiment: Antifungal activity against Aspergillus niger MTCC 1108 after 48 hrs; assay type: functional; details: MTCC 1108, 48 h
Aspergillus flavus [23] = experiment: Antifungal activity against Aspergillus flavus MTCC 1021 after 48 hrs; assay type: functional; details: MTCC 1021, 48 h
Trichoderma viride [24] = experiment: Antifungal activity against Trichoderma viride MTCC 1107 after 48 hrs; assay type: functional; details: MTCC 1107, 48 h
HeLa = experiment: Cytotoxicity against human HeLa cells after 24 hrs by MTT assay; assay type: functional, cell-based; how it was run: as §3
HCT-116 = experiment: Cytotoxicity against human HCT116 cells after 24 hrs by MTT assay; assay type: functional, cell-based; how it was run: as §3
Trichoderma viride [25] = experiment: Antifungal activity against Trichoderma viride MTCC 1107 assessed as zone of inhibition at 40 uM after 48 hrs by disc diffusion method; assay type: functional; details: MTCC 1107, 48 h, read-out: IZ; how it was run: as §2
Staphylococcus aureus [26] = experiment: Antimicrobial activity against Staphylococcus aureus ATCC 11632 after 24 hrs by broth micro serial dilution method; assay type: functional; details: ATCC 11632, 24 h; how it was run: as §4
Trichoderma viride [27] = experiment: Antifungal activity against Trichoderma viride MTCC 1107 assessed as zone of inhibition at 20 uM after 48 hrs by disc diffusion method; assay type: functional; details: MTCC 1107, 48 h, read-out: IZ; how it was run: as §2
Aspergillus flavus [28] = experiment: Antifungal activity against Aspergillus flavus MTCC 1021 assessed as zone of inhibition at 40 uM after 48 hrs by disc diffusion method; assay type: functional; details: MTCC 1021, 48 h, read-out: IZ; how it was run: as §2
Escherichia coli [29] = experiment: Antimicrobial activity against Escherichia coli ATCC 35218 assessed as diameter of inhibition zone at 40 uM after 24 hrs by Kirby -Baur disc diffusion method; assay type: functional; details: ATCC 35218, 24 h, read-out: DIZ; how it was run: as §1
Mus musculus = experiment: Antiinflammatory activity in mouse assessed as inhibition of carrageenan-induced increase in paw volume at 200 mg/kg administered 1 hr prior to carrageenan challenge measured after 3 hrs relative to control; assay type: functional
How it was run: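 Mice were fasted 2 h and placed in groups of five. Controls received saline i.p. Phenylbutazone was given at 100 mg/kg i.p., curcumin at 200 mg/kg i.p., and derivatives at 200 mg/kg. After 1 h, 0.1 mL of 1% carrageenan in saline was injected subplantar into the right hind paw. Paw volume was followed by plethysmometer for 3 h, and % inhibition was calculated as (Vc − Vt)/Vc × 100.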

Curvularia lunata [30] = experiment: Antifungal activity against Curvularia lunata MTCC 581 assessed as zone of inhibition at 80 uM after 48 hrs by disc diffusion method; assay type: functional; details: MTCC 581, 48 h, read-out: IZ; how it was run: as §2
Escherichia coli [31] = experiment: Antimicrobial activity against Escherichia coli ATCC 35218 after 24 hrs by broth micro serial dilution method; assay type: functional; details: ATCC 35218, 24 h; how it was run: as §4
Bacillus cereus [32] = experiment: Antimicrobial activity against Bacillus cereus MTCC 7350 assessed as diameter of inhibition zone at 80 uM after 24 hrs by Kirby -Baur disc diffusion method; assay type: functional; details: MTCC 7350, 24 h, read-out: DIZ; how it was run: as §1
Bacillus cereus [33] = experiment: Antimicrobial activity against Bacillus cereus MTCC 7350 assessed as diameter of inhibition zone at 20 uM after 24 hrs by Kirby -Baur disc diffusion method; assay type: functional; details: MTCC 7350, 24 h, read-out: DIZ; how it was run: as §1
Staphylococcus aureus [34] = experiment: Antimicrobial activity against Staphylococcus aureus ATCC 11632 assessed as diameter of inhibition zone at 20 uM after 24 hrs by Kirby -Baur disc diffusion method; assay type: functional; details: ATCC 11632, 24 h, read-out: DIZ; how it was run: as §1
Pseudomonas aeruginosa [35] = experiment: Antimicrobial activity against Pseudomonas aeruginosa ATCC 15499 after 24 hrs by broth micro serial dilution method; assay type: functional; details: ATCC 15499, 24 h; how it was run: as §4
Aspergillus flavus [36] = experiment: Antifungal activity against Aspergillus flavus MTCC 1021 assessed as zone of inhibition at 20 uM after 48 hrs by disc diffusion method; assay type: functional; details: MTCC 1021, 48 h, read-out: IZ; how it was run: as §2

**Q.** What does the source list for COc1ccc(NS(=O)(=O)c2ccc(/N=C(\C=C\c3ccc(O)c(OC)c3)CC(/C=C/c3ccc(O)c(OC)c3)=N/c3ccc(S(=O)(=O)Nc4ccc(OC)nn4)cc3)cc2)nn1?
**A.** zone of inhibition at 20 µM (Pseudomonas aeruginosa [1]): 12 mm; zone of inhibition at 80 µM (Trichoderma viride [2]): 19 mm; zone of inhibition at 80 µM (Pseudomonas aeruginosa [3]): 22 mm; zone of inhibition at 40 µM (Bacillus cereus [4]): 17 mm; zone of inhibition at 20 µM (Curvularia lunata [5]): 12 mm; zone of inhibition at 20 µM (Aspergillus niger [6]): 8 mm; MIC (Curvularia lunata [7]): 20 µM (≈ 17.9 µg/mL); zone of inhibition at 80 µM (Escherichia coli [8]): 19 mm; zone of inhibition at 80 µM (Staphylococcus aureus [9]): 21 mm; IC50 (QG-56): 50 µM; zone of inhibition at 40 µM (Salmonella typhi [10]): 19 mm; zone of inhibition at 40 µM (Pseudomonas aeruginosa [11]): 19 mm; zone of inhibition at 20 µM (Salmonella typhi [12]): 14 mm; zone of inhibition at 80 µM (Salmonella typhi [13]): 21 mm; zone of inhibition at 40 µM (Curvularia lunata [14]): 15 mm; IC50 (HepG2): 50 µM; zone of inhibition at 80 µM (Aspergillus flavus [15]): 13 mm; zone of inhibition at 40 µM (Aspergillus niger [16]): 10 mm; MIC (Salmonella typhi [17]): 40 µM (≈ 35.7 µg/mL); zone of inhibition at 80 µM (Aspergillus niger [18]): 12 mm; MIC (Bacillus cereus [19]): 40 µM (≈ 35.7 µg/mL); zone of inhibition at 40 µM (Staphylococcus aureus [20]): 19 mm; zone of inhibition at 20 µM (Escherichia coli [21]): 14 mm; MIC (Aspergillus niger [22]): 40 µM (≈ 35.7 µg/mL); MIC (Aspergillus flavus [23]): 80 µM (≈ 71.4 µg/mL); MIC (Trichoderma viride [24]): 20 µM (≈ 17.9 µg/mL); IC50 (HeLa): 50 µM; IC50 (HCT-116): 25 µM; zone of inhibition at 40 µM (Trichoderma viride [25]): 16 mm; MIC (Staphylococcus aureus [26]): 40 µM (≈ 35.7 µg/mL); zone of inhibition at 20 µM (Trichoderma viride [27]): 12 mm; zone of inhibition at 40 µM (Aspergillus flavus [28]): 11 mm; zone of inhibition at 40 µM (Escherichia coli [29]): 17 mm; inhibition in vivo at 200 mg/kg (Mus musculus): 33.8%; zone of inhibition at 80 µM (Curvularia lunata [30]): 18 mm; MIC (Escherichia coli [31]): 40 µM (≈ 35.7 µg/mL); zone of inhibition at 80 µM (Bacillus cereus [32]): 22 mm; zone of inhibition at 20 µM (Bacillus cereus [33]): 13 mm; zone of inhibition at 20 µM (Staphylococcus aureus [34]): 11 mm; MIC (Pseudomonas aeruginosa [35]): 40 µM (≈ 35.7 µg/mL); zone of inhibition at 20 µM (Aspergillus flavus [36]): 9 mm
